The results in this text go back to ChEMBL document CHEMBL4406810, “Modifications on the Amino-3,5-dicyanopyridine Core To Obtain Multifaceted Adenosine Receptor Ligands with Antineuropathic Activity” (J Med Chem, 2019).

Molecules are shown by their SMILES. Active and inactive are the calls of the source.

The test system of data set [1] is CHO. In words: Effect on cAMP level in wild-type CHO cells at 0.001 to 1 uM by alphascreen assay. Conditions: Cricetulus griseus. The class given is functional, cell-based. In outline:
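Compounds at 1 nM to 1 µM final concentrations. cAMP quantified with AlphaScreen kit. Four independent experiments, each in triplicate.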
Background: cAMP levels reflect the balance of adenylyl cyclase and phosphodiesterase activity.

Data set [2] addresses T1, Adenosine receptor A1 (Homo sapiens, UniProt P30542).
T1 sequence (P30542 whole entry): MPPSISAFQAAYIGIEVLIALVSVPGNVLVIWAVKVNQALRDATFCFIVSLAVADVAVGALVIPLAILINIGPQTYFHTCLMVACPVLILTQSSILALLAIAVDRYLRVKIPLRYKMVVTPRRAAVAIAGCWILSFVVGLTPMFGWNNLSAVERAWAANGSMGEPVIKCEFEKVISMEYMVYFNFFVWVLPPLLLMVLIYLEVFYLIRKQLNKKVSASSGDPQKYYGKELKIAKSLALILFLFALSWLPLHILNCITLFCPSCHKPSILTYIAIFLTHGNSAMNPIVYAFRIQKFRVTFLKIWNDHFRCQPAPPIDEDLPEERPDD
In words: Displacement of [3H]DPCPX from human A1AR expressed in CHO cell membranes measured after 90 mins by scintillation counting method. The method, boiled down: (§1)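 Nonspecific binding with 1 µM DPCPX. GF/B filtration and scintillation counting. Ki by Cheng–Prusoff. Inhibition % at 1 µM. Four experiments in triplicate.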
In general terms: Displacement assays read how much labelled ligand stays bound in the presence of the test substance.

The target in data set [3] is T2, Adenosine receptor A2a (Homo sapiens, UniProt P29274). In words: Displacement of [3H]ZM241385 from human A2AR expressed in CHO cell membranes at 1 uM measured after 60 mins by scintillation counting method relative to control. The method, boiled down: (§2)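 Nonspecific binding defined with 1 µM ZM241385. Filtered on GF/B, scintillation counted. Ki by Cheng–Prusoff. Percent inhibition at 1 µM. Four experiments in triplicate.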
T2 sequence (P29274 whole entry): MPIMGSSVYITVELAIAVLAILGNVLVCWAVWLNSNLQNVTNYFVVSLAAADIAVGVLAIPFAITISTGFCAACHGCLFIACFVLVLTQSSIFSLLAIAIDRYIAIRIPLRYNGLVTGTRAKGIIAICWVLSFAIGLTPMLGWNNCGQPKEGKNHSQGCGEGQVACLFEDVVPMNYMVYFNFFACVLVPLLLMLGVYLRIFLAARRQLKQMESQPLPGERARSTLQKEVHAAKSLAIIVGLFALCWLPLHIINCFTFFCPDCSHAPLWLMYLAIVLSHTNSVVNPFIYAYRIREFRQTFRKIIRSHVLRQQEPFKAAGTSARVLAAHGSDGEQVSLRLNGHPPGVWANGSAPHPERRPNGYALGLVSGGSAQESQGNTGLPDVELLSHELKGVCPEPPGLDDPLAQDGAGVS

Data set [4] addresses T3, Adenosine receptor A3 (Homo sapiens) (UniProt P0DMS8).
T3 sequence (whole entry): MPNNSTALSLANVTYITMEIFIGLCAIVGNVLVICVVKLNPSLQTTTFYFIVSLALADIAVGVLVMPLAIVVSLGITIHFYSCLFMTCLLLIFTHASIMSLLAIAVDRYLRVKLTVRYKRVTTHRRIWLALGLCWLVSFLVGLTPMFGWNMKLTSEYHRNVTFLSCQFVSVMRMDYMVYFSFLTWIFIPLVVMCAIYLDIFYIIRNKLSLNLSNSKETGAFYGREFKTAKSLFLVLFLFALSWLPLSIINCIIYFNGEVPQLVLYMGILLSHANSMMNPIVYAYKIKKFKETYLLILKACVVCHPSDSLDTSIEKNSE
In words: Displacement of [125I]ABMECA from human A3R expressed in CHO cell membranes at 1 uM measured after 120 mins by scintillation counting method relative to control. In outline: (§3)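 Nonspecific binding with 1 µM AB-MECA. GF/B filtration and counting. Ki via Cheng–Prusoff. Percent inhibition at 1 µM. Four experiments in triplicate.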

For data set [5], the target named is T4, Adenosine receptor A2b (Homo sapiens, UniProt P29275).
T4 sequence (P29275 whole entry): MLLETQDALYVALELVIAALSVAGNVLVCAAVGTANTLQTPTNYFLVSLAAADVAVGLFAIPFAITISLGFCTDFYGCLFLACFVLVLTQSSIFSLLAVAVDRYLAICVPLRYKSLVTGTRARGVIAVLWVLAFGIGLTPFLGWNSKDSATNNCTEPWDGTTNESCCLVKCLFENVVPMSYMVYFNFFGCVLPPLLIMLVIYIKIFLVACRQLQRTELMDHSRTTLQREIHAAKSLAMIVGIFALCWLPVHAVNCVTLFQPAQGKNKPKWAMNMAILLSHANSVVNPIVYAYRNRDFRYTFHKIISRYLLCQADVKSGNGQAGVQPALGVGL
In words: Agonist activity at human A2B expressed in CHO cells assessed as stimulation of cAMP production by alphascreen assay. The class given is functional, cell-based. The method, boiled down:
(§4)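 Compounds tested alone at final 1 nM to 1 µM. cAMP measured by AlphaScreen. Efficacy taken at 1 µM relative to NECA 1 µM (=100%). Four independent experiments in triplicate.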

Data set [6] concerns the target T5, Adenosine receptor A2b (Homo sapiens) (UniProt P29275).
T5 sequence (whole entry): T4 sequence (P29275 whole entry)
The experiment in a line: Agonist activity at human A2B expressed in CHO cells assessed as stimulation of cAMP production at 1 uM by alphascreen assay relative to NECA. The format is functional, cell-based. The method, boiled down: as §4

The target in data set [7] is T5, Adenosine receptor A2b (Homo sapiens). The experiment in a line: Antagonist activity at human A2BR expressed in CHO cells assessed as inhibition of NECA-stimulated cAMP production at 1 uM by alphascreen assay relative to control. The format is functional, cell-based. The method, boiled down: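 Compounds added at 1 nM to 1 µM final, with percent inhibition read at 1 µM. AlphaScreen cAMP read-out. IC50 by sigmoid non-linear regression. Four independent experiments in triplicate.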

Data set [8] concerns the target T1, Adenosine receptor A1. The experiment in a line: Inverse agonist activity at human A1AR expressed in CHO cells assessed as increase in forskolin-stimulated cAMP production by alphascreen assay. The format is functional, cell-based. The method, boiled down: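 Compounds at 1 nM to 1 µM. cAMP rise measured by AlphaScreen. EC50 from sigmoid fit. Four independent experiments in triplicate.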

Data set [9] concerns the target T6, Adenosine receptor A1 (Homo sapiens) (UniProt P30542).
T6 sequence (whole entry): T1 sequence (P30542 whole entry)
The experiment in a line: Inverse agonist activity at human A1AR expressed in CHO cells assessed as increase in forskolin-stimulated cAMP production by alphascreen assay relative to DPCPX. The class given is functional, cell-based. The method, boiled down: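 Compounds at 1 nM to 1 µM. cAMP rise measured by AlphaScreen. EC50 from sigmoid fit. […] Four independent experiments in triplicate.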

Data set [10] concerns the target T1, Adenosine receptor A1. In words: Antagonist activity at human A1AR expressed in CHO cells assessed as suppression of CCPA-induced inhibition of forskolin-stimulated cAMP production by alphascreen assay. The format is functional, cell-based. The method, boiled down:
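hA1 CHO cells in HBSS with HEPES, Ro 20-1724 (phosphodiesterase inhibitor), BSA and adenosine deaminase. Forskolin 5 µM with CCPA 1 nM. […] AlphaScreen detection. IC50 and Emax by sigmoid fit. Four independent experiments in triplicate.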

The target of data set [11] is T6, Adenosine receptor A1 (Homo sapiens). In words: Displacement of [3H]DPCPX from human A1AR expressed in CHO cell membranes at 1 uM measured after 90 mins by scintillation counting method relative to control. The method, boiled down: as §1
Data set [12] can be described thus: Half life in human plasma at 1 uM by LC-MS/MS analysis. The format is ADME, cell-free. The method, boiled down: (§5)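 Analyte spiked at 1 µM into human plasma or heparinized Sprague-Dawley male rat plasma (or PBS). Incubated at 37°C for 0, 30, 60, 120 min in triplicate. Internal standard added, centrifuged, dried, reconstituted. Quantified by LC-MS/MS (ESI negative, MRM) against a 0–1 µM calibration. Half-life from concentration-time profile.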

Data set [13] addresses T2, Adenosine receptor A2a. In words: Displacement of [3H]ZM241385 from human A2AR expressed in CHO cell membranes measured after 60 mins by scintillation counting method. In outline:
as §2

Data set [14] has as its target T7, Adenosine receptor A3 (Homo sapiens, UniProt P0DMS8).
T7 sequence (P0DMS8 whole entry): T3 sequence (whole entry)
In words: Displacement of [125I]ABMECA from human A3R expressed in CHO cell membranes measured after 120 mins by scintillation counting method. In outline: as §3

Data set [15] in a line: Half life in Sprague-Dawley rat plasma at 1 uM by LC-MS/MS analysis. The format is ADME, cell-free. The method, boiled down: as §5
Data set [16] concerns the target T2, Adenosine receptor A2a. In words: Antagonist activity at human A2AR expressed in CHO cells assessed as inhibition of CGS21680-stimulated cAMP production by alphascreen assay. The class given is functional, cell-based.

As to `N#Cc1c(N)nc(SCCO)c(C#N)c1-c1ccoc1`, the outcome in data set [1] was inactive. Further, the affinity in data set [2] corresponds to a Ki of 19 nM. Besides, the inhibition in [3] was 19%; in data set [4], 34%; in [7], 38%. Besides, the results for the EC50 in data set [5] and in [8] were 852 nM and 58 nM, respectively. Moreover, in [6], the Efficacy was 32%. In [9], the Emax turned out to be 39%.

`N#Cc1c(NC2CC2)nc(SCCO)c(C#N)c1-c1ccco1`: the result in data set [1] was inactive. Moreover, the inhibition constant Ki in data set [2] came out at 89 nM. Further, the inhibition in data set [3] and in [4] was 30% throughout. In addition, the EC50 in [5] was > 1000 nM. Moreover, the Efficacy in data set [6] was determined as 4%. In addition, the IC50 in data set [10] was determined as 118 nM.

Turning to `N#Cc1c(N)nc(NCCO)c(C#N)c1-c1cccnc1`, the result in [1] was inactive. In addition, the inhibition worked out at 1% in data set [11], 1% in data set [3] and 8% in [4]. Further, the EC50 in data set [5] is > 1000 nM. Besides, the Efficacy in data set [6] was found to be 1%.

For the compound `CCOC(=O)C(C)c1cccc(C(=O)c2ccccc2)c1` (centres undefined), the half-life at 1 µM in [12] turned out to be 1.67 h.

As to `N#Cc1c(N)nc(NCCO)c(C#N)c1-c1ccco1`, the result in data set [1] was inactive. Besides, the inhibition in data set [11] came out at 20%; in data set [3], 18%; in data set [4] it was 17%; in data set [7], 6%. Besides, the EC50 in [5] was > 1000 nM. In addition, in data set [6], the Efficacy was 1%.

For `N#Cc1c(N)nc(SCc2ccncc2)c(C#N)c1-c1ccco1`, the result in data set [1] was inactive. Further, the inhibition constant Ki in [2] is 40 nM; in data set [13], 114 nM; in data set [14], 678 nM. Further, the EC50 in [5] is > 1000 nM. In addition, the Efficacy in data set [6] turned out to be 14%. For the same compound, the inhibition in [7] was 40%.

For the compound `N#Cc1c(N)nc(SCCO)c(C#N)c1-c1ccco1`, the result in data set [1] was inactive. Also, the Ki in data set [2] amounted to 57 nM. In addition, the inhibition in [3] is 27%; in data set [4], 29%; in data set [7] it was 33%. Further, the values for the EC50 in data set [5] and in [8] were > 1000 nM and 128 nM, respectively. Moreover, in data set [6], the Efficacy worked out at 7%. The Emax in [9] came out at 83%.

`CCOC(=O)[C@H](CCc1ccccc1)N[C@@H](C)C(=O)N1CCC[C@H]1C(=O)O` returned a half-life at 1 µM in data set [15] of 0.367 h.

Consider `N#Cc1c(N)nc(SCc2cccnc2)c(C#N)c1-c1ccco1`, for which the result in data set [1] was inactive. Further, the Ki in [2] is 1.42 nM; in data set [13], 24 nM; in [14], 948 nM. The figures for the EC50 in [5] and in [8] were > 1000 nM and 2.73 nM, respectively. Besides, the Efficacy in data set [6] is 1%. Further, in data set [9], the Emax worked out at 47%. The IC50 in data set [16] came to 83 nM.

With `N#Cc1c(Nc2ccc(I)cc2)nc(SCCO)c(C#N)c1-c1ccco1`, in [1], the result was inactive. Besides, the inhibition in data set [11] came to 10%; in [3], 1%; in data set [4], 8%. In data set [5], the EC50 is > 1000 nM. Further, the Efficacy in data set [6] stood at 1%.

`N#Cc1c(NCc2ccccc2)nc(SCCO)c(C#N)c1-c1ccco1`: the result in [1] was inactive. The Ki in data set [2] turned out to be 65 nM; in data set [13], 461 nM. Moreover, the inhibition in [4] worked out at 14%. Besides, the EC50 in data set [5] is > 1000 nM. Besides, the Efficacy in [6] is 3%. Besides, the IC50 in [10] was determined as 76 nM.

The term Ki denotes a measure of affinity in units of concentration, obtained from inhibition or displacement. Higher therefore signals lower affinity. For orientation: inhibition means how much of the control response was suppressed. Broadly, the EC50 is the concentration that produces a half-maximal response. The Emax is the greatest response seen or fitted, relative to the assay's reference. What is called IC50 is the concentration at which inhibition is half-maximal. As a reminder, the half-life is the time needed for the level to fall by half in the phase considered.
